# Measured values of several laboratories.
# Compare with care: the assays were run in different laboratories.
# Target: Serine/threonine-protein kinase DCLK2 (DCLK2, Homo sapiens, UniProt Q8N568)
# One construct used (Q8N568 1-766): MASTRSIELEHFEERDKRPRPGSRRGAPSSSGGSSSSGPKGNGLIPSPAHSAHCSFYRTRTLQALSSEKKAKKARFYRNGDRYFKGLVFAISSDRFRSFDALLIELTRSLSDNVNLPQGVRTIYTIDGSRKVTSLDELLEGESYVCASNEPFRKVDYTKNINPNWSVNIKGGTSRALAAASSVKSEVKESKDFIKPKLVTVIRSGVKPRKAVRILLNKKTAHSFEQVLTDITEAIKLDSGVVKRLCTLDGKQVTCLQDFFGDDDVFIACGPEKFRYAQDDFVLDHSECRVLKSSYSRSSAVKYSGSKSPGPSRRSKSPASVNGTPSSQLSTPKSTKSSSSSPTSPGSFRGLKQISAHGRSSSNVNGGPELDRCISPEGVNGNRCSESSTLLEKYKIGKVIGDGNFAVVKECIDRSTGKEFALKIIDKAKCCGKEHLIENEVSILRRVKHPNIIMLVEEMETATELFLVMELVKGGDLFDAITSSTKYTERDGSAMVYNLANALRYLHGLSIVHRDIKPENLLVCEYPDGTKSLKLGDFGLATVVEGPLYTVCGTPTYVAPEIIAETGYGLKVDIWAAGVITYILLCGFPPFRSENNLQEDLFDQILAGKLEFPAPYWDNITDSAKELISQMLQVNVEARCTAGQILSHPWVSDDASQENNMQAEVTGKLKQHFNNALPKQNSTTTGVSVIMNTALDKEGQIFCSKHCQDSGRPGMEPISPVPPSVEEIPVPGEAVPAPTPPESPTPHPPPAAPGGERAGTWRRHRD
Structure (SMILES),observed,technique,concentration,remaining binding
NS(=O)(=O)c1cc(NC(=O)Cc2ccccc2)ccc1Oc1cccc(Cl)c1,cell-free assay,competition with immobilised ligand,1 µM,99%
O=C(c1ccc(Nc2ncc(Cl)c(-c3ccc(Cl)s3)n2)cc1)N1CCC(N2CCCC2)CC1,binding,competition with immobilised ligand,1 µM,90%
CCOCCn1cc(C(=O)Nc2ccc(-n3nc(-c4cccnc4)cc3C(F)(F)F)cn2)ccc1=O,cell-free assay,competition with immobilised ligand,1 µM,89%
c1cnn2ncc(-c3ccnc(N4CCC45COC5)n3)c2c1,binding,,1 µM,78%
COc1cnc(Nc2cccc(S(N)(=O)=O)c2)nc1N1CCN(c2ccccc2)CC1,binding,competition with immobilised ligand,1 µM,92%
CNCc1ccccc1-c1csc([C@H](C)Nc2nc(C)nc3cc(OC)c(OC)cc23)c1,cell-free assay,competition with immobilised ligand,1 µM,100%
CN(CCCC(F)(F)F)c1nccc(-c2cnn3ncccc23)n1,binding,,1 µM,88%
C[C@@H](c1ccc(-n2cnc3c(N)ncnc32)cc1)N1CCc2nn(C)c(Cc3ccccc3)c2C1=O,binding,competition with immobilised ligand,0.1 µM,100%
O=C(NCCCN1CCOCC1)c1ccc(Nc2nccc(-c3cc4ccccc4s3)n2)cc1,binding,competition with immobilised ligand,1 µM,98%
CN(C)CC#Cc1ccc(OCCCc2sc(N3CCc4cccc(C(=O)Nc5nc6ccccc6s5)c4C3)nc2C(=O)O)c(F)c1,cell-free assay,competition with immobilised ligand,1 µM,100%
C=CC(=O)N1CCC(C(=O)NCC(=O)N2CCN(c3nc(-c4cnc(N)nc4C(F)F)nc(N4CCOCC4)n3)CC2)CC1,binding,competition with immobilised ligand,1 µM,98%
CC1CCCN1c1nccc(-c2cnn3ncccc23)n1 (stereo not shown),binding,,1 µM,100%
COc1cnc(Nc2cccc(S(N)(=O)=O)c2)nc1N1CCN(c2ccccc2)C(=O)C1,binding,competition with immobilised ligand,1 µM,100%
Cn1nc(C(F)(F)F)cc1-c1cnc(N2CCc3cc(S(=O)(=O)Nc4c(F)cc(Cl)cc4F)cc(N4CCCC4=O)c32)nc1,cell-free assay,competition with immobilised ligand,1 µM,100%
COc1ccnn2ncc(-c3ccnc(N(C)C)n3)c12,binding,,1 µM,100%
CO[C@@H](C)c1c(Nc2ccc([C@@H](N(C)C(=O)C3CCS(=O)(=O)CC3)C(F)(F)F)cc2)cnc2cc(Cl)nn12,cell-free assay,competition with immobilised ligand,1 µM,95%
O=C(Nc1c[nH]nc1C(=O)NC1CCNCC1)c1cc(F)cc(F)c1,binding,competition with immobilised ligand,1 µM,100%
O=C(c1ccc(Nc2ncc(Cl)c(-c3cc4ccccc4s3)n2)cc1)N1CCC(N2CCCC2)CC1,binding,competition with immobilised ligand,1 µM,90%
COc1cc(C(=O)N2CCC(N3CCN(C)CC3)CC2)ccc1Nc1ncc2c(n1)N(C)c1ccccc1C(=O)N2C,binding,competition with immobilised ligand,10 µM,0.45%
